Columns and labels:
[1] = species on record: Homo sapiens; assay: Stability in human plasma assessed as hydrolysis half life
[2] = system: Plasma; assay: Stability in human plasma assessed as aspirin production at pH 7.4; assay type: ADME, cell-free
Summary of the method: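 Test ester incubated in dilute (10%) buffered human plasma, pH 7.4, 37 °C. Products (parent ester, deacetylated salicylate ester, aspirin, salicylic acid) were followed over time by RP-HPLC with PDA detection; salicylate esters read at 296 nm. Disappearance fitted to pseudo-first-order kinetics, half-life = 0.693/k_obs. Aspirin yield expressed on a molar basis.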

| Structure (SMILES) | half-life [1] [min] | Activity [2] [%] |
| --- | --- | --- |
| CC(=O)Oc1ccccc1C(=O)OCCO[N+](=O)[O-] | 1.6 | < 0.5 |
| CC(=O)Oc1ccccc1C(=O)OC(C)CO[N+](=O)[O-] (configuration not stated) | 1.47 | < 0.5 |
| CC(=O)Oc1ccccc1C(=O)OCC(=O)N(C)CCO[N+](=O)[O-] | 1.17 | < 0.5 |
| CCN(CCO[N+](=O)[O-])C(=O)COC(=O)c1ccccc1OC(C)=O | 1.03 | < 0.5 |
| CCCN(CCO[N+](=O)[O-])C(=O)COC(=O)c1ccccc1OC(C)=O | 1.15 | < 0.5 |
| CC(=O)Oc1ccccc1C(=O)OCC(=O)N(CCO[N+](=O)[O-])CC[N+](=O)[O-] | 6.12 | < 0.5 |
| CC(=O)Oc1ccccc1C(=O)OCCN(C)CCO[N+](=O)[O-] | 0.35 | < 0.5 |
| CCN(CCOC(=O)c1ccccc1OC(C)=O)CCO[N+](=O)[O-] | 1.05 | < 0.5 |
| CCCN(CCOC(=O)c1ccccc1OC(C)=O)CCO[N+](=O)[O-] | 0.65 | 9.2 |
| CC(=O)Oc1ccccc1C(=O)OCCN(CCO[N+](=O)[O-])CCO[N+](=O)[O-] | 1.12 | < 0.5 |
| CC(=O)Oc1ccccc1C(=O)OCCCO[N+](=O)[O-] | 2.23 | < 0.5 |

From ChEMBL document CHEMBL1139206, “Evaluation of nitrate-substituted pseudocholine esters of aspirin as potential nitro-aspirins” (Bioorg Med Chem Lett, 2007)
